Here are results for seven compounds from PubChem BioAssay AID2375 (NMMLSC, 2010).

For one test, the system named is Cdc42. Briefly: modulation of active Cdc42 and Rac1 in cells, profiling panel, Ras-related GTPase inhibitor project, cell lysate, ELISA, panel (AID 2375). The settings on record: NIH 3T3 cells, EGF-stimulated, PAK G-LISA active GTPase, stronger effect = lower value. Summed up: (§1)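 Material: 3T3 cell lysates captured on PAK-coated microwells / Medium: serum-free medium / Probe or stimulus: EGF 10 ng/ml, with or without / Dosing: compound at 1 and 10 µM / Technique: colorimetric ELISA with PAK capture of active GTPase / Controls: EGF-stimulated lysate maximum, unstimulated lysate baseline, 1 ng GTPase standard / Replicates: duplicates over several trials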

Another test concerns Rac1. Described as above. The settings on record: NIH 3T3 cells, EGF-stimulated, PAK G-LISA active GTPase, stronger effect = lower value. Summed up: as §1

Results filed as inconclusive are left out. Calls of active or inactive are those of the source.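 The calls were made as follows: active = compounds that lower growth-factor-driven active Cdc42 or Rac1 at 10 micromolar by more than 15 percent; inactive = the rest, inconclusive results apart.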

For `NS(=O)(=O)c1ccc(N2N=C(c3ccccc3)CC2c2cccc(Br)c2)cc1` (centres undefined), the normalized active GTPase is 0.764 with Cdc42 (active GTPase, at 1 µM); 1.4 (inactive) in the test with Cdc42 (at 10 µM); 0.556 in the test on Rac1 (active GTPase, at 1 µM); 0.691 in the test with Rac1 (at 10 µM).

Regarding `NS(=O)(=O)c1ccc(N2N=C(c3ccccc3)CC2c2ccc(Br)cc2)cc1` (centres undefined), the normalized active GTPase with Cdc42 (active GTPase, at 1 µM) is 1.12; in the test with Cdc42 (at 10 µM), 0.895 (inactive); with Rac1 (active GTPase, at 1 µM) it was 0.5; with Rac1 (at 10 µM), 0.47.

As for `COc1ccc(C2CC(c3cccc(OC)c3)=NN2c2ccc(S(N)(=O)=O)cc2)cc1` (centres undefined), the normalized active GTPase in the test with Cdc42 (active GTPase, at 1 µM) was 0.442; in the test on Cdc42 (at 10 µM), 1.25 (inactive).

Consider `Cc1ccc(C2CC(c3ccccc3)=NN2c2ccc(S(N)(=O)=O)cc2)cc1` (centres undefined), for which the normalized active GTPase is 0.994 in the test with Cdc42 (active GTPase, at 1 µM); 0.667 with Cdc42 (at 10 µM); 0.782 with Rac1 (active GTPase, at 1 µM); 0.941 (inactive) with Rac1 (at 10 µM).

With `COc1ccc(C2CC(c3ccccc3)=NN2c2ccc(S(N)(=O)=O)cc2)cc1OC` (centres undefined), the normalized active GTPase with Cdc42 (active GTPase, at 1 µM) was 0.87; in the test with Cdc42 (at 10 µM) it was 0.856 (inactive).

Regarding `COc1ccc(C2CC(c3ccccc3)=NN2c2ccc(S(N)(=O)=O)cc2)cc1` (centres undefined), the normalized active GTPase in the test with Cdc42 (active GTPase, at 1 µM) was 0.923; with Cdc42 (at 10 µM), 0.626; in the test with Rac1 (active GTPase, at 1 µM), 0.724; in the test with Rac1 (at 10 µM), 0.612.

In the case of `Cc1cccc(C2CC(c3ccccc3)=NN2c2ccc(S(N)(=O)=O)cc2)c1` (centres undefined), the normalized active GTPase in the test on Cdc42 (active GTPase, at 1 µM) is 0.979; in the test on Cdc42 (at 10 µM) it was 0.726; in the test with Rac1 (active GTPase, at 1 µM), 1.09; with Rac1 (at 10 µM) it was 0.932 (inactive).
